This passage reports IC50 and Kb results from ChEMBL document CHEMBL1949636, “Optimization of phenylacetic acid derivatives for balanced CRTH2 and DP dual antagonists” (Bioorg Med Chem Lett, 2012).

Bounds are passed on as bounds.

The target of test [1] is T1, Prostaglandin D2 receptor (Homo sapiens, UniProt Q13258).
T1 sequence (Q13258 whole entry): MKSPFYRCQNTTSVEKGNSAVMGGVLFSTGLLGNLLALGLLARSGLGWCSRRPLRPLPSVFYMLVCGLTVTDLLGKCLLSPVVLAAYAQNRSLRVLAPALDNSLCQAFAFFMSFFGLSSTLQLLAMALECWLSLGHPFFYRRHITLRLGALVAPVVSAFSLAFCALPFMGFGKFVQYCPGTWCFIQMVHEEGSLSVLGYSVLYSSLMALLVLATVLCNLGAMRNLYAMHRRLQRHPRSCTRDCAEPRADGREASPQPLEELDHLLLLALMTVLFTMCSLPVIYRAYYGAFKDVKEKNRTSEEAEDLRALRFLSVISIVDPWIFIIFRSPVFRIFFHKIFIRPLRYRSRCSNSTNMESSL
Description: Displacement of [3H]PGD2 from human DP receptor expressed in HEK293 cells by scintillation counting in presence of 0.5% BSA. Type of test: cell-based. In short, it runs like this:
(§1)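 Radioligand binding to intact HEK 293 cells stably expressing human CRTH2 or DP. Cells incubated with [3H]-PGD2 and increasing compound concentrations in binding buffer containing 0.5% BSA. After washing, bound [3H]-PGD2 counted by scintillation. […] Mean of three experiments; standard deviation 30%.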

Test [2] addresses T2, Prostaglandin D2 receptor 2 (Homo sapiens, UniProt Q9Y5Y4).
T2 sequence (Q9Y5Y4 whole entry): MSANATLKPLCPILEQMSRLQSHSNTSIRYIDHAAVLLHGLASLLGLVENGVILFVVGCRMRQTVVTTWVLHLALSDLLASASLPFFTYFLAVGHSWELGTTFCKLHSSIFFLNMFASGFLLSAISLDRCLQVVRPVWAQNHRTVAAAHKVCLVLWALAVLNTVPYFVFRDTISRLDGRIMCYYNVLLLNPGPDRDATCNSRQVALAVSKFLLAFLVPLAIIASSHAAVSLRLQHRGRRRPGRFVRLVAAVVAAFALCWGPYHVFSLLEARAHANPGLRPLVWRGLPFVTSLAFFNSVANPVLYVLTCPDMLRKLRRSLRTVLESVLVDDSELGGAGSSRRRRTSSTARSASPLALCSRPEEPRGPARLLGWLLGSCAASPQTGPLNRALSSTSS
Description: Displacement of [3H]PGD2 from human CRTH2 receptor expressed in HEK293 cells by scintillation counting in presence of 0.5% BSA. It counts as cell-based. In short, it runs like this:
as §1

Test [3] has as its target T3, Prostaglandin D2 receptor 2 (Homo sapiens) (UniProt Q9Y5Y4).
T3 sequence (whole entry): T2 sequence (Q9Y5Y4 whole entry)
Description: Antagonist activity at CRTH2 receptor in human eosinophol assessed as inhibition of PGD2-induced eosinophol shape change preincubated for 10 mins prior PGD2 stimulation measured after 10 mins by FACS flow cytometry. It counts as functional. In short, it runs like this:
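Granulocytes enriched from normal donor peripheral blood by density-gradient centrifugation; erythrocytes removed by ACK lysis. Cells pre-incubated 10 min at room temperature with antagonist or vehicle (0.05% DMSO), then stimulated with PGD2 (600–0.003 nM, 1:3 dilution) 10 min at 37 °C. Fixed in 1% final paraformaldehyde. Eosinophils gated as FL2-positive; geometric mean forward scatter used to derive IC50.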

The target of test [4] is T2, Prostaglandin D2 receptor 2. Description: Displacement of [3H]PGD2 from human CRTH2 receptor expressed in HEK293 cells by scintillation counting in presence of 50% plasma. Type of test: cell-based. In short, it runs like this:
(§2)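 Whole-cell [3H]-PGD2 binding on HEK 293 cells stably expressing human CRTH2 or DP, run in binding buffer containing 50% human plasma. Test compound added at increasing concentrations. Cells washed, and remaining bound radioligand measured by scintillation counting. Mean of three experiments; standard deviation 30%.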

For test [5], the target named is T4, Prostaglandin D2 receptor (Homo sapiens) (UniProt Q13258).
T4 sequence (whole entry): T1 sequence (Q13258 whole entry)
Description: Antagonist activity at DP receptor in PGD2-stimulated human platelets in 80% whole blood assessed as inhibition of IBMX-stimulated cAMP production preincubated for 30 mins prior PGD2 stimulation measured after 60 mins by immunoassay. Type of test: functional, tissue-based. In short, it runs like this: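 IBMX added to human whole blood at 1 mM final. Treated blood incubated with antagonist 30 min at 37 °C, then transferred to PGD2 at various concentrations for 60 min at 37 °C. Blood lysed and cAMP measured by direct immunoassay. PGD2-stimulated cAMP curves fitted with a Hill model.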

For test [6], the target named is T1, Prostaglandin D2 receptor. Description: Displacement of [3H]PGD2 from human DP receptor expressed in HEK293 cells by scintillation counting in presence of 50% plasma. It counts as cell-based. In short, it runs like this: as §2

For `CCCCNC(=O)c1ccc(S(=O)(=O)c2ccc(CC(=O)O)cc2)c(NS(=O)(=O)c2ccc(Cl)cc2Cl)c1`, the IC50 was > 10000 nM in test [1] and 400 nM in test [2].
The corresponding values for `CCCCNC(=O)c1ccc(Cc2ccc(CC(=O)O)cc2OC)c(NS(=O)(=O)c2ccc(Cl)cc2Cl)c1` are 6 nM and 2 nM.
For the compound `CCc1noc(-c2ccc(Oc3ccc(CC(=O)O)cc3OC)c(NS(=O)(=O)c3ccc(Cl)cc3Cl)c2)n1`, the results for the IC50 in test [1] and in test [2] were 23 nM and 770 nM, respectively.
As to `CCc1nc(-c2ccc(Oc3ccc(CC(=O)O)cc3OC)c(NS(=O)(=O)c3ccc(Cl)cc3Cl)c2)n[nH]1`, the IC50 in test [1] was 15 nM; in test [2], 6 nM.
As for `CCCCNC(=O)c1ccc(Oc2ccc(CC(=O)O)nc2)c(NS(=O)(=O)c2ccc(Cl)cc2Cl)c1`, the IC50 was found to be 230 nM in test [1] and 10 nM in test [2].
In the case of `CCCCNC(=O)c1ccc(Sc2ccc(CC(=O)O)cc2)c(NS(=O)(=O)c2ccc(Cl)cc2Cl)c1`, the results for the IC50 in test [1] and in test [2] were 630 nM and 21 nM, respectively.
Consider `CCCc1nc(-c2ccc(Oc3ccc(CC(=O)O)cc3OC)c(NS(=O)(=O)c3ccc(Cl)cc3Cl)c2)c[nH]1`, for which the IC50 in test [1] was 10 nM; in test [4], 20 nM; in test [2] it was 2 nM; in test [6], 110 nM. The Kb in test [3] is 0.18 nM; in test [5], 50 nM.
As to `CCCCNC(=O)c1ccc(Oc2ccc3c(c2)OCC3CC(=O)O)c(NS(=O)(=O)c2ccc(Cl)cc2Cl)c1` (stereo not drawn), the IC50 in test [1] is 150 nM; in test [2], 580 nM.
As to `CCCCNC(=O)c1ccc(Oc2ccc3c(ccn3CC(=O)O)c2)c(NS(=O)(=O)c2ccc(Cl)cc2Cl)c1`, the IC50 in test [1] was found to be 29 nM; in test [2], 2 nM.
With `CCCCNC(=O)c1ccc([S+]([O-])c2ccc(CC(=O)O)cc2)c(NS(=O)(=O)c2ccc(Cl)cc2Cl)c1` (stereo not drawn), the IC50 is > 10000 nM in test [1] and 660 nM in test [2].
With `CCCCNC(=O)c1ccc(Oc2ccc3c(CC(=O)O)c[nH]c3c2)c(NS(=O)(=O)c2ccc(Cl)cc2Cl)c1`, the values for the IC50 in test [1] and in test [2] were 83 nM and 3 nM, respectively.
`CCCCNC(=O)c1ccc(Oc2ccc3c(CC(=O)O)coc3c2)c(NS(=O)(=O)c2ccc(Cl)cc2Cl)c1`: the IC50 in test [1] and in test [2] was 5 nM throughout.
On to `CCCc1nc(-c2ccc(Oc3ccc(CC(=O)O)cc3OC)c(NS(=O)(=O)c3ccc(Cl)cc3Cl)c2)n[nH]1`, for which the IC50 in test [1] is 10 nM; in test [2] it was 4 nM.
For the compound `CCCCNC(=O)c1ccc(Oc2ccc(CC(=O)O)cn2)c(NS(=O)(=O)c2ccc(Cl)cc2Cl)c1`, the results for the IC50 in test [1] and in test [2] were 480 nM and 310 nM, respectively.
Regarding `CCCc1cc(-c2ccc(Oc3ccc(CC(=O)O)cc3OC)c(NS(=O)(=O)c3ccc(Cl)cc3Cl)c2)n[nH]1`, the IC50 turned out to be 4 nM in test [1], 8 nM in test [4], 2 nM in test [2] and 46 nM in test [6]. The Kb in test [3] is 0.084 nM; in test [5], 5 nM.
